Source: ChEMBL document CHEMBL1140866, “New pyrazoline bearing 4(3H)-quinazolinone inhibitors of monoamine oxidase: synthesis, biological evaluation, and structural determinants of MAO-A and MAO-B selectivity” (Bioorg Med Chem, 2009)

Tests used:
[1] = biological target: T1, Amine oxidase [flavin-containing] B (Rattus norvegicus, UniProt P19643); experiment: Inhibition of MAO-B in rat liver homogenate after 60 mins by residual activity plot; type: tissue-based
T1 sequence (P19643 whole entry): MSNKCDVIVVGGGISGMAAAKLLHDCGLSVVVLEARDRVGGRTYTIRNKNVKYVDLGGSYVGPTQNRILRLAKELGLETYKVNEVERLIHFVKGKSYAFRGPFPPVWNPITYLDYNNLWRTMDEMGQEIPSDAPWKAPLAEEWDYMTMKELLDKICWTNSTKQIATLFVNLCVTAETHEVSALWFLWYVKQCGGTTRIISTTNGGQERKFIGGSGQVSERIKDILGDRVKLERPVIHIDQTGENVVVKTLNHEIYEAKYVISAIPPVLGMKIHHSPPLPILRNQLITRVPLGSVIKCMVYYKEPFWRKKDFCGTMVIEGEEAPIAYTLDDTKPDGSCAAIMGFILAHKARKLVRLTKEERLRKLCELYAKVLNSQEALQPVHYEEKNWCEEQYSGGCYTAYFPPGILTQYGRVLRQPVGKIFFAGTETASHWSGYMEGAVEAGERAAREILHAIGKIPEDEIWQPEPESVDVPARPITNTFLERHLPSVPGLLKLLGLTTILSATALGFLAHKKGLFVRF

[2] = tested on: Mus musculus; experiment: Anxiolytic activity in albino mouse assessed as total number of entries into arms at 100 mg/kg, ip by plus-maze test; type: functional; details: route intraperitoneal
Method in brief: (§1)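 Mice given compounds i.p. at 100 mg/kg in DMSO/water (1:4), about 0.1 mL, 1 h before testing; controls got 0.1 mL vehicle; n = 7–8. Housed eight per cage, 20 ± 2 °C, 12 h light/dark. Each animal did the plus-maze first, then forced swim.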

[3] = tested on: Mus musculus; experiment: Anxiolytic activity in albino mouse assessed as time spent on closed arm at 100 mg/kg, ip by plus-maze test; type: functional; design: unit not given here; details: route intraperitoneal; method in brief: as §1
[4] = biological target: T2, Amine oxidase [flavin-containing] A (Rattus norvegicus, UniProt P21396); experiment: Inhibition of MAO-A in rat liver homogenate after 60 mins by residual activity plot; type: tissue-based
T2 sequence (P21396 whole entry): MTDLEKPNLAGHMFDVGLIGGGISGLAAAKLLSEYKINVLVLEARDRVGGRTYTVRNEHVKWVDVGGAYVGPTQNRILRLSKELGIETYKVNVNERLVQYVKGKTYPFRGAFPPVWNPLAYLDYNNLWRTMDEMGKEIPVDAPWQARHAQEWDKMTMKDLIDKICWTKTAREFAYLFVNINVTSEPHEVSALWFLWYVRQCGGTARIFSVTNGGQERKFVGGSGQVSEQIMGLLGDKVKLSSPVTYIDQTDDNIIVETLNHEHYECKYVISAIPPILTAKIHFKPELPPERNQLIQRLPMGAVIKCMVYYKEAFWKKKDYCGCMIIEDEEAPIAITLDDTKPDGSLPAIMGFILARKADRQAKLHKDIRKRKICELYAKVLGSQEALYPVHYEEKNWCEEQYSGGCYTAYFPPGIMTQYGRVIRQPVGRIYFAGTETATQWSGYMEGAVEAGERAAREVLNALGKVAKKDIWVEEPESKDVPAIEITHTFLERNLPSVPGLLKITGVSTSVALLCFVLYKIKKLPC

[5] = tested on: Mus musculus; experiment: Antidepressant activity in albino mouse assessed as immobility time at 100 mg/kg, ip by forced swim test; type: functional; details: route intraperitoneal; method in brief: as §1
[6] = biological target: T1, Amine oxidase [flavin-containing] B; experiment: Inhibition of MAO-B in rat liver homogenate after 60 mins by Lineweaver-Burke plot; type: tissue-based; details: for Activity: rat, 1 h, TDE = time-dependent effect
[7] = biological target: T2, Amine oxidase [flavin-containing] A; experiment: Inhibition of MAO-A in rat liver homogenate after 60 mins by Lineweaver-Burke plot; type: tissue-based; details: for Activity: rat, 1 h, TDE = time-dependent effect
[8] = tested on: Mus musculus; experiment: Antidepressant activity in albino mouse assessed as immobility time at 5 mg/kg, ip by forced swim test; type: functional; details: route intraperitoneal
[9] = tested on: Mus musculus; experiment: Anxiolytic activity in albino mouse assessed as total number of entries into arms at 5 mg/kg, ip by plus-maze test; type: functional; details: route intraperitoneal
[10] = tested on: Mus musculus; experiment: Anxiolytic activity in albino mouse assessed as time spent on closed arm at 5 mg/kg, ip by plus-maze test; type: functional; details: route intraperitoneal

| IC50 [1] [µM] | IC50 [4] [µM] | Ki [6] [µM] | Activity [6] | Ki [7] [µM] | Activity [7] | Compound | arm entries [2] [entries] | Activity [3] | Activity [5] [%] | Activity [8] [%] | arm entries [9] [entries] | Activity [10] [%] |
| --- | --- | --- | --- | --- | --- | --- | --- | --- | --- | --- | --- | --- |
| 400 | 4.51 | 9.9 | tde | 1.03 | tde | COc1ccc(C2CC(c3ccccc3)=NN2c2nc3ccccc3c(=O)n2C)cc1 (stereo unspecified) | 5.37 | 162.43 | 58 |  |  |  |
| 484 | 4.51 | 7.9 | tde | 2.56 | tde | Cc1ccc(C2CC(c3ccccc3)=NN2c2nc3ccccc3c(=O)n2C)cc1 (stereo unspecified) | 3.87 | 178.25 | 43.25 |  |  |  |
| 485 | 1.68 | 10.6 | tde | 1.17 | tde | Cn1c(N2N=C(c3ccccc3)CC2c2ccc(Br)cc2)nc2ccccc2c1=O (stereo unspecified) | 3.25 | 230 | 65.12 |  |  |  |
|  |  | 10.2 |  |  |  | O=C(NCCN1CCOCC1)c1ccc(Cl)cc1 [MOCLOBEMIDE] |  |  |  | 54.3 | 6.15 | 250.72 |
